Bioassay records deposited in PubChem by Broad Institute.
PGC1a acetyl inh: lowers PGC1a acetylation signal in U2OS cells | AlphaScreen anti-acetyl-lysine; with virally co-expressed GCN5 acetyltransferase | inhibition, % at 15.6 µM | actives 0.17% (n = 350,000);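 active = every replicate shows inhibition of at least 40%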
FN deposit inh: fibronectin deposition inhibition; AH1F fibroblasts, Alexa488-fibronectin deposition fluorescence, overnight; inhibition, % at 12.6 µM; actives 0.086% (n = 350,000); AID 743247;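 active = mean inhibition across replicates of 30% or more, regardless of how many single replicates reach that level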
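Assay system: AH1F fibroblasts / Quantity: 10000 cells per well / Medium: DMEM plus 2% serum, read in PBS / Reagent: labelled fibronectin 24 nM / Dosing: single dose, pinned / Times: 1 h cell attachment, overnight exposure to compound and label / Signal: fluorescence, ex 485 nm, em 525 nm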
FGF22 binding: shifts melting point of recombinant human FGF22 | Q9HCT0 | recombinant FGF22 thermal shift, SYPRO orange fluorescence; percent of sucrose octasulfate shift, DMSO zero | actives 1.5% (n = 340,000) | AID 651658 | activity (Tm shift, normalised), % at 9.99 µM;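 active = mean Tm shift, scaled 0 neutral to 100 positive control, at about 1.3% or above, every replicate too, limit read from the data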
Target sequence (Q9HCT0 whole entry, looked up): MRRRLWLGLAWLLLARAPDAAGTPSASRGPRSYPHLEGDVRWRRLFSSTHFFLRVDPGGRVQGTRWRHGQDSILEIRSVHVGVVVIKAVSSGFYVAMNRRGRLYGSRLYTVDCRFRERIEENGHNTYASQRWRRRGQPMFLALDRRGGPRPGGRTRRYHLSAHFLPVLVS
Env fusion inh: blocks HIV Env-driven cell-cell fusion; inhibition, % at 12.3 µM; HeLa-JRFL Env/CEM21 cell fusion, luciferase; actives 1.1% (n = 360,000);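 active = mean replicate inhibition score of at least 50 and every replicate individually at or above 50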
EWS-Fli block: blocks EWS/Fli oncoprotein-driven transcription | inhibition, % at 12.6 µM | AID 651661 | actives 0.67% (n = 350,000) | A673 NR0B1-luciferase reporter, viability-normalised;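 active = mean inhibition of at least 50% after viability correction, with every replicate also passing that limit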;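 note: firefly luciferase signal divided by Alamar Blue viability fluorescence both relative to DMSO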
PAX8 inh HTS: lowers PAX8-driven luciferase in RMG-I cells. RMG-I TPO-luciferase reporter, SteadyGlo, 24 h. inhibition, % at 12.6 µM. actives 1.2% (n = 360,000). AID 652154;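 active = mean replicate inhibition at least 60% with every replicate also reaching 60%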;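 note: luciferase light reporting Pax8 driven TPO promoter activity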
Each line names hits and unclear results; the compound was inactive in the other large screens; [ ] = remark or other dose. In the library only some 3.1% were active in any assay of this set; here they are far more common.

CN(c1cccc(NC(=O)CN(c2cccc(F)c2)S(C)(=O)=O)c1)S(C)(=O)=O	FGF22 binding 43.0 (no result: PGC1a acetyl inh)
COc1ccc(C(=O)Nc2ccc(N3CCN(Cc4ccccc4)CC3)cc2)cc1	none (no result: FGF22 binding)
COc1ccccc1[N+](=O)[O-]	none (no result: FN deposit inh, Env fusion inh, PAX8 inh HTS)
S=C1NCCOCCOCCOCCNC(=S)N2CCOCCOCCN1CCOCCOCC2	FGF22 binding 43
COC(=O)C[C@@H]1C[C@H]2c3cc(NC(=O)c4cccnc4)ccc3O[C@H]2[C@H](CO)O1	none
COCCNC(=O)NC(=O)CN1CCN(C(c2ccccc2)c2ccccc2)CC1	FGF22 binding 43.3 (no result: PGC1a acetyl inh)
COc1ccc(OCC(=O)Nc2ccccc2N2CCCCC2)cc1	Env fusion inh 74.2 (no result: FN deposit inh, EWS-Fli block)
Cc1ccc(Cl)cc1N1CCN(C(=O)C2CCN(c3nnc(-n4cccc4)s3)CC2)CC1	Env fusion inh 56
O=C([C@H]1[C@H](CO)[C@H]2Cn3c(cccc3=O)[C@H]2N1CC1CCCCC1)N1CCOCC1	none (no result: FN deposit inh, FGF22 binding, Env fusion inh, EWS-Fli block)
C[C@@H]1CN([C@@H](C)CO)C(=O)Cc2cc(NC(=O)Cc3cn(C)c4ccccc34)ccc2O[C@H]1CN(C)CC1CC1	none (no result: FN deposit inh, PAX8 inh HTS)
CO[C@H]1CN(C)C(=O)c2cc(NC(C)=O)ccc2OC[C@H](C)N(C(=O)CN2CCOCC2)C[C@@H]1C	none (no result: PAX8 inh HTS)
O=C1c2ccccc2C(=O)c2[nH]c(=O)[nH]c21	PAX8 inh HTS 91 (no result: PGC1a acetyl inh)
COc1ccc(CC(=O)Nc2cc(S(=O)(=O)N3CCOCC3)ccc2N2CCCC2)cc1	FGF22 binding 43.2
CCc1ccc(-c2nc(C(N)=O)c3[nH]c(=O)n(-c4ccccc4OC)c3n2)cc1	EWS-Fli block 63
O=C(C[C@@H]1CC[C@@H](NC(=O)Nc2ccccc2F)[C@H](CO)O1)NCc1ccc(F)cc1	none (no result: FN deposit inh, FGF22 binding, Env fusion inh, PAX8 inh HTS)
CC1(C)Cc2ccccc2C(/C(C#N)=N/O)=N1	FGF22 binding 42.9 (no result: PGC1a acetyl inh)
Cc1nn(C)cc1NC(=O)C[C@@H]1CC[C@@H]2[C@H](COc3ccc(NC(=O)NC(C)C)cc3C(=O)N2C)O1	none
COc1ccc(S(=O)(=O)N(C)C[C@@H]2OCCCC[C@@H](C)Oc3ccc(NS(=O)(=O)c4cccs4)cc3C(=O)N([C@@H](C)CO)C[C@H]2C)cc1	none (no result: FN deposit inh)
Fc1ccc(C2C3=C(Nc4ncnn42)c2ccccc2OC3c2ccncc2)cc1 (stereo unspecified)	none (no result: FGF22 binding, EWS-Fli block)
Cc1cc(OCc2cc(C(=O)N3CCC(Oc4cccnc4)CC3)no2)cc(C)c1Cl	Env fusion inh 66.7 (no result: PGC1a acetyl inh, FN deposit inh, EWS-Fli block)
COc1ccc(NC(=O)CN2CCC(C(N)=O)(N3CCCCC3)CC2)cc1	Env fusion inh 77 (no result: FN deposit inh, FGF22 binding, EWS-Fli block, PAX8 inh HTS)
C[C@@H]1CCCCO[C@@H](CN(C)Cc2ccc(Cl)c(Cl)c2)[C@H](C)CN([C@H](C)CO)C(=O)c2cc(NS(=O)(=O)c3cccs3)ccc2O1	Env fusion inh inconclusive, PAX8 inh HTS inconclusive
COc1ccccc1OCC(=O)NNC(=O)c1c(-c2ccccc2Cl)noc1C	none
[N-]=[N+]=NCc1ccccc1C[C@]1(C(=O)N2CCCCC2)N=C(c2ccc(OCCCO)cc2)O[C@H]1c1ccccc1	Env fusion inh 67.9[16.7 µM] (no result: PGC1a acetyl inh, FN deposit inh)
O=C(Nc1nc2ccccc2[nH]1)c1cccs1	none
Cc1cccc(C)c1NC(=O)Cn1c(=O)c(N2CCCCC2)c(N)n(C)c1=O	none
CCOc1ccc(NC(=O)Nc2cc(OCC(F)(F)F)cc(OCC(F)(F)F)c2)cc1	Env fusion inh inconclusive, PAX8 inh HTS 87.2 (no result: PGC1a acetyl inh)
O=C1N(CN2CCC3(CC2)OCCO3)c2ccccc2C12OCCCO2	none (no result: FGF22 binding, EWS-Fli block, PAX8 inh HTS)
COCC(=O)N(C)C[C@@H]1Oc2ncc(-c3ccc(C#N)cc3)cc2C(=O)N([C@@H](C)CO)C[C@H]1C	none
COc1ccc(C(=O)NNC(=O)c2ccccn2)cc1	FGF22 binding 44, Env fusion inh 62, EWS-Fli block 62, PAX8 inh HTS 104 (no result: PGC1a acetyl inh)
C[C@@H]1CN([C@@H](C)CO)C(=O)c2cc(C3=CCCCC3)cnc2O[C@@H]1CN(C)C(=O)c1ccccc1	none (no result: PAX8 inh HTS)
CC(=O)N(C)C[C@H]1Oc2ncc(-c3ccc(C#N)cc3)cc2C(=O)N([C@H](C)CO)C[C@@H]1C	none (no result: PAX8 inh HTS)
CC(C)n1c(=S)[nH]c2cc(Cl)ccc21	PGC1a acetyl inh 69
CO[C@@H]1CN(C)C(=O)c2ccc(NC(=O)c3cnccn3)cc2OC[C@@H](C)N(C(C)=O)C[C@@H]1C	none (no result: Env fusion inh, PAX8 inh HTS)
O=C(COc1ccc(F)cc1Cl)NC1CCCCCC1	none
O=C(N/N=C/c1ccncc1)c1cccs1	none (no result: FN deposit inh, FGF22 binding, Env fusion inh, EWS-Fli block, PAX8 inh HTS)
O=C(Nc1ccccc1C(=O)NC(Cc1ccc(O)cc1)C(=O)O)c1ccccc1 (stereo unspecified)	FGF22 binding 44
Cc1ccc(S(=O)(=O)NCC[C@@H]2CC[C@H](NS(=O)(=O)c3ccccc3Cl)[C@H](CO)O2)cc1	none
COc1ccc(NC(=O)c2ccc(CN3CCN(c4ccccc4)CC3)cc2)cc1	none (no result: FN deposit inh, FGF22 binding, Env fusion inh, EWS-Fli block, PAX8 inh HTS)
COc1cc(-c2c(CCO)sc3ccccc23)cc(OC)c1OC	EWS-Fli block 56 (no result: PGC1a acetyl inh, FN deposit inh)
C/C(N)=C(/C#N)C(=O)CSc1nnc(C)n1-c1ccccc1	FGF22 binding 43 (no result: PGC1a acetyl inh)
N#C[C@@H]1[C@H](c2ccc(-c3cccc(F)c3)cc2)[C@H](CO)N1S(=O)(=O)c1cccc(F)c1	none
Cc1ccccc1NC(=S)/C(=C(\[O-])c1cc(C)n(Cc2ccccc2Cl)c1C)[n+]1ccccc1	FGF22 binding 43
COC(=O)[C@H]1[C@H](CO)[C@H]2Cn3c(ccc(-c4ccccc4F)c3=O)[C@H]2N1Cc1ccccc1	none (no result: PGC1a acetyl inh, FN deposit inh, Env fusion inh)
